Experiments:
[1] = system: Rattus norvegicus; assay: Percent efficacy (reduction in blood glucose) at 70 umol/kg in STZ diabetic rats after 11.25 days.; format: functional
In short: (§1)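 Sprague-Dawley rats on a high-fat diet made diabetic with STZ 40 mg/kg i.v. (tail vein). Selected by blood glucose >200 mg/dL at day 5 and by an 18 h fast plus oral dextrose load (1.35 g/kg). Dosed orally once daily for 11 days, 70 µmol/kg in CMC/Tween-80 vehicle, N = 9/group. Food removed during the 0–6 h window. Tail-tip glucose at 6 h postdose on days 8 and 11, expressed as percent efficacy (100% = 60 mg/dL).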

[2] = Percent control of beta-hydroxybutyrate in normal 18 hr-fasted rat model dosed at 100 umol/Kg; format: functional
In short: (§2)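 Male Sprague-Dawley rats fasted 18 h, single oral dose of 100 µmol/kg in 0.5% carboxymethylcellulose/0.2% Tween-80 in water, or vehicle alone, N = 5/group. Serum glucose and β-hydroxybutyrate measured in cardiac-puncture blood at 3 h postdose. Expressed as percent of vehicle control; Student's t-test.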

[3] = system: Rattus norvegicus; assay: Percent efficacy (reduction in blood glucose) at 70 umol/kg in STZ diabetic rats after 8.25 days.; format: functional; in short: as §1
[4] = Percent control of glucose in normal 18 hr-fasted rat model dosed at 100 umol/Kg; format: functional; in short: as §2
[5] = Area under the curve was evaluated by plasma concentration and time curve in normal rat after oral dosing of 300 uM/kg; format: ADME, organism-based
In short: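 Normal Sprague-Dawley rats, single oral dose of 300 µmol/kg in 0.5% carboxymethylcellulose/0.2% Tween-80 in water, N = 5/group. Tail-tip blood taken at 2, 4, 7, 8, 24, 36 and 48 h postdose and centrifuged. Plasma AUC0-48h of active metabolite 3.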

[6] = species on record: Rattus norvegicus; assay: Effective dose against beta- Hydroxybutyrate in Normal 18 hr-fasted rat model; format: functional
[7] = system: Rattus norvegicus; assay: Percent change in heart weight in a 28-day safety study in normal Sprague-Dawley rats at 550 uM/kg/day.; format: functional
In short: (§3)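 28-day safety study in normal Sprague-Dawley rats dosed daily at 380, 550 or 700 µmol/kg/day. Body weight given as percent of control. Organ weight calculated as [organ/body weight (treated)]/[organ/body weight (control)]. Significance reported at p < 0.05 and p < 0.01.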

[8] = system: Rattus norvegicus; assay: Percent change in liver weight in a 28-day safety study in normal Sprague-Dawley rats at 550 uM/kg/day.; format: functional; in short: as §3
[9] = system: Rattus norvegicus; assay: Percent change in testes weight in a 28-day safety study in normal Sprague-Dawley rats at 380,550, and 700 uM/kg/day.; format: functional, Testis; in short: as §3
[10] = system: Rattus norvegicus; assay: Percent change in body weight in a 28-day safety study in normal Sprague-Dawley rats at 700 uM/kg/day.; format: functional; in short: as §3
[11] = system: Rattus norvegicus; assay: Percent change in liver weight in a 28-day safety study in normal Sprague-Dawley rats at 700 uM/kg/day.; format: functional; in short: as §3
[12] = system: Rattus norvegicus; assay: Percent change in testes weight in a 28-day safety study in normal Sprague-Dawley rats at 700 uM/kg/day.; format: functional, Testis; in short: as §3
[13] = system: Rattus norvegicus; assay: Percent change in heart weight in a28-day safety study in normal Sprague-Dawley rats at 700 uM/kg/day.; format: functional; in short: as §3
[14] = system: Rattus norvegicus; assay: Percent change in body weight in a 28-day safety study in normal Sprague-Dawley rats at 380 uM/kg/day.; format: functional; in short: as §3
[15] = system: Rattus norvegicus; assay: Percent change in liver weight in a 28-day safety study in normal Sprague-Dawley rats at 380 uM/kg/day.; format: functional; in short: as §3
[16] = system: Rattus norvegicus; assay: Percent change in testes weight in a 28-day safety study in normal Sprague-Dawley rats at 380 uM/kg/day.; format: functional, Testis; in short: as §3
[17] = system: Rattus norvegicus; assay: Percent change in heart weight in a 28-day safety study in normal Sprague-Dawley rats at 380 uM/kg/day.; format: functional; in short: as §3
[18] = species on record: Rattus norvegicus; assay: Effective dose of the compound.; format: functional

SMILES | Efficacy [1] | Control [2] | Efficacy [3] | Control [4] | AUC [5] | further results
CCCCCCCC/C=C/CCCCCCCC(=O)OCC(COCc1ccc(C(=O)C(C)(C)C)cc1)OC(=O)CCCCCCC/C=C/CCCCCCCC (stereo not drawn) | 21.8% | <20.7% | 9.5% | 95.1% | – | –
CC(C)(C)C(=O)c1ccc(C(=O)OCC(COC(=O)c2ccc(C(=O)C(C)(C)C)cc2)(COC(=O)c2ccc(C(=O)C(C)(C)C)cc2)COC(=O)c2ccc(C(=O)C(C)(C)C)cc2)cc1 | – | 96.2% | – | 109.4% | – | –
CCCCCCCCCCCCCCCC(=O)OCC(COC(=O)c1ccc(C(=O)C(C)(C)C)cc1)OC(=O)CCCCCCCCCCCCCCC (stereo not drawn) | <90.2% | <20.5% | <75.7% | <63% | 1460 µg·h/mL | –
CC(C)(C)C(=O)c1ccc(COCc2ccc(COCc3ccc(C(=O)C(C)(C)C)cc3)o2)cc1 | -3.9% | <17.3% | 6.2% | <79.7% | – | –
CCCCCCCCCCCCCCCC(=O)OCC(COCc1ccc(C(=O)C(C)(C)C)cc1)OC(=O)CCCCCCCCCCCCCCC (stereo not drawn) | -46.4% | <31.2% | 0.4% | 97.8% | – | –
CC(C)(C)C(=O)c1ccc(C(=O)OC(CO)CO)cc1 | <88.1% | <10.9% | <67.4% | <59.3% | 1480 µg·h/mL | –
CC(C)(C)C(=O)c1ccc(COCC(O)CO)cc1 (stereo not drawn) | 4.3% | <33.5% | 5.7% | 77.6% | – | –
CCCCCCCCCCCCCCCC(=O)OCC(COC(=O)CCCCCCCCCCCCCCC)OC(=O)c1ccc(C(=O)C(C)(C)C)cc1 | <84.7% | <23.6% | 62.5% | <60.7% | 885 µg·h/mL | –
CCCCCCCCOCC(COCCCCCCCC)OC(=O)c1ccc(C(=O)C(C)(C)C)cc1 | – | <20.1% | – | <82.9% | – | –
CC(C)(C)C(=O)c1ccc(CSCCSCc2ccc(C(=O)C(C)(C)C)cc2)cc1 | – | 82.6% | – | 79.7% | – | –
CC(C)(C)C(=O)c1ccc(CSCc2ccccc2)cc1 | – | 59.5% | – | 68.9% | – | –
CCCCCCCCCCCCCCCC(=O)OCC(COC(=O)CCCCCCCCCCCCCCC)OC(=O)CCc1ccc(C(=O)C(C)(C)C)cc1 | <97.5% | <24.6% | <84% | <71.6% | 930 µg·h/mL | –
CC(C)(C)C(=O)c1ccc(C(=O)OCCC(COC(=O)c2ccc(C(=O)C(C)(C)C)cc2)COC(=O)c2ccc(C(=O)C(C)(C)C)cc2)cc1 | – | <28.8% | – | 98.6% | – | ED50 [6]: 96.2 mg/kg/day; Change [7]: 100%; Change [8]: 101%; Change [9]: 100%
CC(C)(C)C(O)c1ccc(C(=O)OCC(COC(=O)c2ccc(C(O)C(C)(C)C)cc2)OC(=O)c2ccc(C(O)C(C)(C)C)cc2)cc1 (stereo not drawn) | <61% | <32.5% | 49.8% | <57% | 1160 µg·h/mL | –
COCC(COC)OC(=O)c1ccc(C(=O)C(C)(C)C)cc1 | 54.9% | <15.5% | <75.8% | <69.4% | 1130 µg·h/mL | –
CC(C)(C)C(=O)c1ccc(COC/C=C/COCc2ccc(C(=O)C(C)(C)C)cc2)cc1 | -5.3% | <15% | 1.4% | 88.1% | – | –
CC(C)(C)C(=O)c1ccc(C(=O)OCC(O)COC(=O)c2ccc(C(=O)C(C)(C)C)cc2)cc1 | <111.1% | <11.9% | <99.5% | <58.4% | 1780 µg·h/mL | –
CC(C)(C)C(=O)c1ccc(C(=O)OCC(O)CO)cc1 (stereo not drawn) | <55.1% | <13.6% | 41.6% | <56.1% | 1450 µg·h/mL | –
CC(C)(C)C(=O)c1ccc(COCCN2CCOCC2)cc1 | -5.9% | <23.8% | <-13.1% | 98.2% | – | –
CCCCCCCCCCCCCCCC(=O)OCC(COC(=O)CCCCCCCCCCCCCCC)OCc1ccc(C(=O)C(C)(C)C)cc1 | 35.5% | <57.2% | 24.8% | 111.6% | 92 µg·h/mL | ED50 [6]: 127 mg/kg/day
CC(C)(C)C(=O)c1ccc(COCC(COCc2ccc(C(=O)C(C)(C)C)cc2)OCc2ccc(C(=O)C(C)(C)C)cc2)cc1 | 3.8% | <19.6% | 25.9% | 74.1% | – | –
CC(C)(C)C(=O)c1ccc(COCc2cccc(COCc3ccc(C(=O)C(C)(C)C)cc3)n2)cc1 | -6.8% | <32.5% | 18.2% | 98.2% | – | –
Cc1ccc(C2(C(C)(C)C)OCCO2)cc1 | <64% | <12% | <52% | <58% | 1510 µg·h/mL | Change [10]: <76%; Change [11]: 215%; Change [12]: <46%; Change [13]: 92%
CC(C)(C)C(=O)c1ccc(COCC2(COCc3ccc(C(=O)C(C)(C)C)cc3)CCCO2)cc1 | 40.1% | <12.7% | 45.6% | <78.1% | – | –
CC(C)(C)C(=O)c1ccc(C(=O)OCC(COC(=O)c2ccc(C(=O)C(C)(C)C)cc2)OC(=O)c2ccc(C(=O)C(C)(C)C)cc2)cc1 | <103.6% | <22.9% | <103.7% | 82.2% | 128 µg·h/mL | ED50 [6]: 88 mg/kg/day; Change [14]: 95%; Change [15]: <113%; Change [16]: 102%; Change [17]: 101%
CC(C)(C)C(=O)c1ccc(C(=O)OCC(CO)(CO)COC(=O)c2ccc(C(=O)C(C)(C)C)cc2)cc1 | – | <14.3% | – | <68.9% | – | ED50 [18]: 3.4 mg/kg/day
CCCCCCCCCCCCCCCC(=O)OC(CO)COC(=O)c1ccc(C(=O)C(C)(C)C)cc1 (stereo not drawn) | <64.5% | <22.7% | <69.8% | <60.7% | 645 µg·h/mL | –
